# Tests used:
# [1] = Growth inhibition of human HOP92 cells after 48 hrs by SRB assay; type: functional; details: HOP-92, 48 h
# How it was run: (§1)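 NCI five-dose assay against the ~60-cell-line panel (nine cancer types). Tenfold dilutions from 10−4 to 10−8 M were used with continuous 48-h exposure and SRB absorbance readout. Percent growth was computed from time-zero, control and treated absorbances. GI50 is the concentration giving 50% lower net protein increase than controls. Values not reached are reported as beyond the tested range.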
# SNB-75 [2] = assay: Growth inhibition of human SNB75 cells after 48 hrs by SRB assay; type: functional; details: SNB-75, 48 h; how it was run: as §1
# U-251 = assay: Growth inhibition of human U251 cells after 48 hrs by SRB assay; type: functional; details: U-251, 48 h
# How it was run: (§2)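 NCI ~60-cell-line five-dose screen. Cells were preincubated 24-48 h, then given compound at 10-fold dilutions from 10^-4 to 10^-8 M with 48 h continuous exposure. SRB protein stain was read by absorbance at time zero, in untreated control and with drug. GI50 was derived from [(Ti-Tz)/(C-Tz)]x100=50, TGI from Ti=Tz, and LC50 from [(Ti-Tz)/Tz]x100=-50.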
# NCI-H322M = assay: Growth inhibition of human NCI-H322M cells after 48 hrs by SRB assay; type: functional; how it was run: as §1
# A549 = assay: Growth inhibition of human A549/ATCC cells at 10 uM after 48 hrs by SRB assay; values are per cent of control; details: A549, 48 h
# CAKI-1 [3] = assay: Growth inhibition of human CAKI-1 cells after 48 hrs by SRB assay; type: functional; details: CAKI-1, 48 h; how it was run: as §1
# SR = assay: Growth inhibition of human SR cells after 48 hrs by SRB assay; type: functional; how it was run: as §2
# OVCAR-3 [4] = assay: Growth inhibition of human OVCAR3 cells after 48 hrs by SRB assay; type: functional; details: OVCAR-3, 48 h; how it was run: as §1
# SNB-75 [5] = assay: Growth inhibition of human SNB75 cells at 10 uM after 48 hrs by SRB assay; values are per cent of control; details: SNB-75, 48 h
# ACHN = assay: Growth inhibition of human ACHN cells after 48 hrs by SRB assay; type: functional; how it was run: as §1
# [6] = Growth inhibition of human UO31 cells at 10 uM after 48 hrs by SRB assay; values are per cent of control; details: UO-31, 48 h
# [7] = Growth inhibition of human UO31 cells after 48 hrs by SRB assay; type: functional; details: UO-31, 48 h; how it was run: as §2
# [8] = Growth inhibition of human OVCAR4 cells after 48 hrs by SRB assay; type: functional; details: OVCAR-4, 48 h; how it was run: as §1
# [9] = Growth inhibition of human SF539 cells at 10 uM after 48 hrs by SRB assay; values are per cent of control; details: SF-539, 48 h
# TK-10 = assay: Growth inhibition of human TK10 cells after 48 hrs by SRB assay; type: functional; details: TK-10, 48 h; how it was run: as §2
# Malme-3M = assay: Growth inhibition of human MALME-3M cells after 48 hrs by SRB assay; type: functional; how it was run: as §1
# [10] = Growth inhibition of human SF539 cells after 48 hrs by SRB assay; type: functional; details: SF-539, 48 h; how it was run: as §1
# CAKI-1 [11] = assay: Growth inhibition of human CAKI-1 cells at 10 uM after 48 hrs by SRB assay; values are per cent of control; details: CAKI-1, 48 h
# [12] = Growth inhibition of human Hs 578T cells after 48 hrs by SRB assay; type: functional; how it was run: as §1
# [13] = Acute toxicity in ip dosed white mouse; type: organism-based; details: in vivo
# How it was run: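 White male mice, 23-25 g, dosed intraperitoneally with compound dissolved in 0.9% NaCl saline plus 1-2 drops Polysorbate 80 (Tween-80). Solutions prepared immediately before use. Doses ranged 100-1000 mg/kg, testing 4 or 5 doses with 6 animals per dose. LD50 derived by the Litchfield-Wilcoxon method.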
# OVCAR-3 [14] = assay: Growth inhibition of human OVCAR3 cells at 10 uM after 48 hrs by SRB assay; values are per cent of control; details: OVCAR-3, 48 h
# [15] = test system: Trypanosoma brucei brucei; assay: Antitrypanosomal activity against bloodstream form of Trypanosoma brucei brucei strain 90-13 assessed as inhibition of parasite growth at 1 ug/ml after 72 hrs by resazurin reduction test; type: functional; details: strain 90-13, 72 h
# How it was run: (§3)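 Trypanosoma brucei brucei 90-13 bloodstream forms, grown in HMI9 with 10% FCS at 37 °C under 5% CO2. Log-phase parasites were seeded at 10^5 cells/mL with or without inhibitor, with stocks prepared in DMSO. After 72 h, resazurin was added and fluorescence was read at 530/590 nm after a further 4 h. Percent growth inhibition was calculated versus drug-free parasites, with DMSO as control.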
# [16] = test system: Trypanosoma brucei brucei; assay: Antitrypanosomal activity against bloodstream form of Trypanosoma brucei brucei strain 90-13 assessed as inhibition of parasite growth at 10 ug/ml after 72 hrs by resazurin reduction test; type: functional; details: strain 90-13, 72 h; how it was run: as §3
compound,measurement,setting,value
COc1ccc2cc(C(=O)Nc3nc(-c4ccccc4)cs3)sc(=O)c2c1OC,GI50,[1],1290 nM
same,TGI,[1]; read-out: pTGI (converted),3160 nM
same,GI50,SNB-75 [2],1580 nM
same,TGI,SNB-75 [2]; read-out: pTGI (converted),3550 nM
same,GI50,U-251,2000 nM
same,TGI,U-251; read-out: pTGI (converted),4470 nM
same,GI50,NCI-H322M; read-out: GI50,1280 nM
same,GI50,NCI-H322M; read-out: pGI50 (converted),1290 nM
same,TGI,NCI-H322M; read-out: pTGI (converted),5620 nM
same,growth percent at 10 µM,A549,-50.8%
same,GI50,CAKI-1 [3],240 nM
same,TGI,CAKI-1 [3]; read-out: pTGI (converted),1780 nM
same,GI50,SR,2750 nM
same,TGI,SR; read-out: pTGI (converted),> 100000 nM
same,GI50,OVCAR-3 [4],1910 nM
same,TGI,OVCAR-3 [4]; read-out: pTGI (converted),3720 nM
same,growth percent at 10 µM,SNB-75 [5],-43.8%
same,GI50,ACHN,2040 nM
same,TGI,ACHN; read-out: pTGI (converted),> 100000 nM
same,growth percent at 10 µM,[6],-65.5%
same,GI50,[7],1950 nM
same,TGI,[7]; read-out: pTGI (converted),3090 nM
same,GI50,[8],1860 nM
same,growth percent at 10 µM,[9],-48%
same,GI50,TK-10,2090 nM
same,TGI,TK-10; read-out: pTGI (converted),3800 nM
same,GI50,Malme-3M,1950 nM
same,TGI,Malme-3M; read-out: pTGI (converted),8320 nM
same,GI50,[10],1780 nM
same,TGI,[10]; read-out: pTGI (converted),3630 nM
same,growth percent at 10 µM,CAKI-1 [11],-70.8%
same,GI50,[12],2630 nM
same,TGI,[12]; read-out: pTGI (converted),4370 nM
same,LD50,[13],515 mg/kg
same,growth percent at 10 µM,OVCAR-3 [14],-67%
same,inhibition at 1 µg/mL,[15],28.6%
same,inhibition at 10 µg/mL,[16],11.3%
